# Laboratory results as given in ChEMBL document CHEMBL1250467, “Design, synthesis, and anticonvulsant activity of new N-Mannich bases derived from spirosuccinimides and spirohydantoins” (Bioorg Med Chem, 2010).
# The source made the active and inactive calls. The calls are words filed in the database; no cut-off is given here.
# Assays:
# Rattus norvegicus [1] = test: Anticonvulsant activity in Sprague-Dawley rat assessed as protection against subcutaneous pentylenetetrazole-induced seizures at 50 mg/kg po after 4 hrs; assay type: functional
# How it was run: (§1)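 Oral fixed dose of 50 mg/kg in male Sprague–Dawley rats (0.5% methylcellulose/water suspension), four rats per group. Pentylenetetrazole 70 mg/kg given sc at each test time (0.25, 0.5, 1, 2, 4 h); protection from clonic seizures counted per four rats, with motor impairment studied in parallel.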
# Mus musculus [2] = test: Anticonvulsant activity in ip dosed CF1 albino mouse assessed as dose required to protect against subcutaneous pentylenetetrazole-induced seizures after 0.5 hrs; assay type: functional
# How it was run: (§2)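 Male CF-1 mice; compounds suspended in 0.5% methylcellulose/water and injected ip at 30, 100 and 300 mg/kg. MES, scPTZ (pentylenetetrazole 85 mg/kg sc at the test time) and rotarod neurotoxicity were scored at 0.5 and 4 h. Value is the lowest dose active or toxic in half or more of the animals; signs such as ataxia or tremor were recorded.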
# [3] = Neurotoxicity in po dosed Sprague-Dawley rat by rotarod test; assay type: toxicity, organism-based; settings: in vivo
# How it was run: (§3)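 Male Sprague–Dawley rats dosed orally (0.5% methylcellulose/water suspension), groups of eight, tested at the previously estimated time of peak effect. Doses varied until at least three points lay in the 10–90% range of protection (MES, scPTZ) or minimal rotarod neurotoxicity. ED50/TD50 with 95% confidence intervals came from regression; PI = TD50/ED50.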
# Rattus norvegicus [4] = test: Anticonvulsant activity in Sprague-Dawley rat assessed as protection against subcutaneous pentylenetetrazole-induced seizures at 50 mg/kg po after 2 hrs; assay type: functional; how it was run: as §1
# Rattus norvegicus [5] = test: Anticonvulsant activity in Sprague-Dawley rat assessed as protection against maximal electroshock-induced seizures at 30 mg/kg po after 1 hr; assay type: functional
# How it was run: (§4)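 Male Sprague–Dawley rats, four per group, given 30 mg/kg orally as a 0.5% methylcellulose/water suspension. MES protection scored at 0.25, 0.5, 1, 2 and 4 h after dosing, motor impairment checked in parallel; data are the number of the four rats protected.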
# Mus musculus [6] = test: Neurotoxicity in CF1 albino mouse assessed as unable to grasp rotarod at 300 mg/kg, ip after 4 hrs by rotarod test; assay type: toxicity, organism-based; set-up: dose 300 mg/kg, route intraperitoneal; settings: in vivo; how it was run: as §2
# Rattus norvegicus [7] = test: Anticonvulsant activity in po dosed Sprague-Dawley rat assessed as protection against maximal electroshock-induced seizures; assay type: functional; how it was run: as §3
# Rattus norvegicus [8] = test: Anticonvulsant activity in po dosed Sprague-Dawley rat assessed as protection against subcutaneous pentylenetetrazole-induced seizures; assay type: functional; how it was run: as §3
# Rattus norvegicus [9] = test: Anticonvulsant activity in Sprague-Dawley rat assessed as protection against subcutaneous pentylenetetrazole-induced seizures at 50 mg/kg po after 1 hr; assay type: functional; how it was run: as §1
# Rattus norvegicus [10] = test: Anticonvulsant activity in Sprague-Dawley rat assessed as protection against subcutaneous pentylenetetrazole-induced seizures at 50 mg/kg po after 0.25 hrs; assay type: functional, organism-based; set-up: dose 50 mg/kg; how it was run: as §1
# Mus musculus [11] = test: Anticonvulsant activity in ip dosed CF1 albino mouse assessed as dose required to protect against maximal electroshock-induced seizures after 0.5 hrs; assay type: functional; how it was run: as §2
# Rattus norvegicus [12] = test: Anticonvulsant activity in po dosed Sprague-Dawley rat assessed as time required to peak protection against seizures; assay type: functional
# Rattus norvegicus [13] = test: Anticonvulsant activity in Sprague-Dawley rat assessed as protection against subcutaneous pentylenetetrazole-induced seizures at 50 mg/kg po after 0.5 hrs; assay type: functional; how it was run: as §1
# Rattus norvegicus [14] = test: Anticonvulsant activity in Sprague-Dawley rat assessed as protection against maximal electroshock-induced seizures at 30 mg/kg po after 0.25 hrs; assay type: functional; how it was run: as §4
# Mus musculus [15] = test: Neurotoxicity in CF1 albino mouse at 300 mg/kg, ip after 4 hrs by rotarod test; assay type: toxicity, organism-based; set-up: dose 300 mg/kg, route intraperitoneal; settings: in vivo; how it was run: as §2
# Rattus norvegicus [16] = test: Anticonvulsant activity in Sprague-Dawley rat assessed as protection against maximal electroshock-induced seizures at 30 mg/kg po after 2 hrs; assay type: functional; how it was run: as §4
# Mus musculus [17] = test: Anticonvulsant activity in CF1 albino mouse assessed as protection against subcutaneous pentylenetetrazole-induced seizures at 300 mg/kg, ip after 4 hrs; assay type: functional, organism-based; set-up: dose 300 mg/kg; how it was run: as §2
# Mus musculus [18] = test: Anticonvulsant activity in ip dosed CF1 albino mouse assessed as dose required to protect against maximal electroshock-induced seizures after 4 hrs; assay type: functional; how it was run: as §2
# Rattus norvegicus [19] = test: Anticonvulsant activity in Sprague-Dawley rat assessed as protection against maximal electroshock-induced seizures at 30 mg/kg po after 0.5 hrs; assay type: functional; how it was run: as §4
# Rattus norvegicus [20] = test: Anticonvulsant activity in Sprague-Dawley rat assessed as protection against maximal electroshock-induced seizures at 30 mg/kg po after 4 hrs; assay type: functional; how it was run: as §4
# Mus musculus [21] = test: Neurotoxicity in CF1 albino mouse assessed as myoclonic jerks at 100 mg/kg, ip after 4 hrs by rotarod test; assay type: toxicity, organism-based; set-up: dose 100 mg/kg, route intraperitoneal; settings: in vivo; how it was run: as §2
# Rattus norvegicus [22] = test: Anticonvulsant activity in Sprague-Dawley rat assessed as protection against pilocarpine-induced status epilepticus at 600 mg/kg, ip measured after clonus of one of the fore limbs seizure stage; assay type: functional, organism-based; set-up: dose 600 mg/kg
# How it was run: (§5)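 Male Sprague–Dawley rats (150–180 g) received compound ip at 600 mg/kg, then a challenge dose of pilocarpine. Seizure severity graded on the Racine scale; rats were scored as protected or not, and body weight change was taken 24 h after the first stage III seizure.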
# Mus musculus [23] = test: Neurotoxicity in ip dosed CF1 albino mouse assessed as dose required to cause toxicity after 4 hrs by rotarod test; assay type: organism-based; settings: in vivo; how it was run: as §2
# Mus musculus [24] = test: Anticonvulsant activity in CF1 albino mouse assessed as protection against maximal electroshock-induced seizures at 300 mg/kg, ip after 4 hrs; assay type: functional, organism-based; set-up: dose 300 mg/kg; how it was run: as §2
# Rattus norvegicus [25] = test: Toxicity in Sprague-Dawley rat assessed as change in body weight at 600 mg/kg, ip measured after 24 hrs of clonus of one of the fore limbs seizure stage in protected rat; assay type: organism-based; set-up: dose 600 mg/kg, route intraperitoneal; settings: in vivo; how it was run: as §5
# Rattus norvegicus [26] = test: Anticonvulsant activity in Sprague-Dawley rat assessed as protection against pilocarpine-induced status epilepticus at 600 mg/kg, ip; assay type: functional, organism-based; set-up: dose 600 mg/kg; how it was run: as §5
# Rattus norvegicus [27] = test: Toxicity in Sprague-Dawley rat assessed as change in body weight at 600 mg/kg, ip measured after 24 hrs of clonus of one of the fore limbs seizure stage in non-protected rat; assay type: organism-based; set-up: dose 600 mg/kg, route intraperitoneal; settings: in vivo; how it was run: as §5
# Mus musculus [28] = test: Neurotoxicity in ip dosed CF1 albino mouse assessed as dose required to cause toxicity after 0.5 hrs by rotarod test; assay type: organism-based; settings: in vivo; how it was run: as §2
# Mus musculus [29] = test: Anticonvulsant activity in CF1 albino mouse assessed as protection against electrically-induced seizure at 100 mg/kg, ip after 2 hrs by 6Hz psychomotor seizure test; assay type: functional, organism-based; set-up: dose 100 mg/kg
# How it was run: (§6)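 Male CF-1 mice, compound suspended in 0.5% methylcellulose/water, given ip at 100 mg/kg; four mice per time point (0.25, 0.5, 1, 2, 4 h). Corneal stimulation with 0.2 ms monopolar rectangular pulses at 6 Hz for 3 s from a constant-current device, mice manually restrained. A mouse counted as protected if normal exploratory behaviour resumed within 10 s; motor impairment was noted alongside.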
# Mus musculus [30] = test: Anticonvulsant activity in CF1 albino mouse assessed as protection against electrically-induced seizure at 100 mg/kg, ip after 1 hr by 6Hz psychomotor seizure test; assay type: functional; how it was run: as §6
# Mus musculus [31] = test: Anticonvulsant activity in CF1 albino mouse assessed as protection against electrically-induced seizure at 100 mg/kg, ip after 0.25 hrs by 6Hz psychomotor seizure test; assay type: functional, organism-based; set-up: dose 100 mg/kg; how it was run: as §6
# Mus musculus [32] = test: Anticonvulsant activity in CF1 albino mouse assessed as protection against electrically-induced seizure at 100 mg/kg, ip after 0.5 hrs by 6Hz psychomotor seizure test; assay type: functional, organism-based; set-up: dose 100 mg/kg; how it was run: as §6
# Mus musculus [33] = test: Anticonvulsant activity in CF1 albino mouse assessed as protection against subcutaneous pentylenetetrazole-induced seizures at 300 mg/kg, ip after 0.5 hrs; assay type: functional, organism-based; set-up: dose 300 mg/kg; how it was run: as §2
# [34] = Displacement of [3H]batrachotoxin from neurotoxin site 2 of voltage-gated sodium channel in rat forebrain tissue; settings: read-out: IC50
# Rattus norvegicus [35] = species: Rattus norvegicus; test: Protection index, ratio of TD50 for Sprague-Dawley rat by rotarod test to ED50 for Sprague-Dawley rat by maximal electroshock test; assay type: functional; how it was run: as §3
# Mus musculus [36] = test: Anticonvulsant activity in CF1 albino mouse assessed as protection against electrically-induced seizure at 100 mg/kg, ip after 4 hrs by 6Hz psychomotor seizure test; assay type: functional; settings: route intraperitoneal; how it was run: as §6
Compound,Activity (Rattus norvegicus [1]) [%],Activity (Mus musculus [2]) [mg/kg],TD50 [3] [mg/kg],Activity (Rattus norvegicus [4]) [%],Activity (Rattus norvegicus [5]),Activity (Mus musculus [6]),ED50 (Rattus norvegicus [7]) [mg/kg],Activity (Rattus norvegicus [9]),Activity (Rattus norvegicus [10]),Activity (Mus musculus [11]) [mg/kg],Time (Rattus norvegicus [12]) [h],Activity (Rattus norvegicus [13]),Activity (Rattus norvegicus [14]),Activity (Mus musculus [15]),Activity (Rattus norvegicus [16]) [%],Activity (Mus musculus [17]),Activity (Mus musculus [18]) [mg/kg],Activity (Rattus norvegicus [19]),Activity (Rattus norvegicus [20]) [%],Activity (Rattus norvegicus [22]),also measured
O=C1CC2(CCc3ccccc3C2)C(=O)N1CN1CCOCC1 (stereo unspecified),25,100,> 500,25,25%,Non-toxic,> 160,25%,inactive,100,0.5,25%,50%,Non-toxic,25,inactive,300,25%,50,–,ED50 (Rattus norvegicus [8]): > 150 mg/kg
O=C1CC2(CCc3ccccc3C2)C(=O)N1CN1CCN(c2ccc(F)cc2)CC1 (stereo unspecified),25,–,–,25,inactive,–,–,inactive,inactive,100,–,inactive,inactive,–,25,inactive,–,inactive,25,inactive,Activity (Mus musculus [21]): Toxic; Activity (Mus musculus [23]): 300 mg/kg; Activity (Mus musculus [24]): inactive; Activity (Rattus norvegicus [25]): Non-toxic; Activity (Rattus norvegicus [26]): inactive; Activity (Rattus norvegicus [27]): 20 g; Activity (Mus musculus [28]): 300 mg/kg
O=C1CC2(CCc3ccccc3C2)C(=O)N1CN1CCN(c2cccc(Cl)c2)CC1 (stereo unspecified),–,–,> 500,–,25%,–,19.6,–,–,300,6,–,inactive,Non-toxic,50,inactive,100,inactive,50,inactive,Activity (Mus musculus [29]): inactive; Activity (Mus musculus [30]): inactive; Activity (Mus musculus [31]): inactive; Activity (Mus musculus [32]): inactive; Activity (Mus musculus [33]): inactive; IC50 [34]: 2450 nM; Activity (Rattus norvegicus [25]): Non-toxic; Activity (Rattus norvegicus [26]): inactive; Activity (Rattus norvegicus [27]): 20.6 g; PI (Rattus norvegicus [35]): 25.55; Activity (Mus musculus [28]): 300 mg/kg; Activity (Mus musculus [36]): 50%
O=C1CC2(CCc3ccccc3C2)C(=O)N1CN1CCN(CCO)CC1 (stereo unspecified),–,300,–,–,inactive,Non-toxic,–,–,–,100,–,–,25%,Non-toxic,25,inactive,100,25%,50,–,–
